This is an account of results in ChEMBL document CHEMBL1129400 (J Med Chem, 1996).

Some results are limits rather than exact numbers.

The target in assay [1] is D(2) dopamine receptor (Rattus norvegicus, UniProt P61169). The experiment in a line: Compound was tested for binding affinity against native Dopamine receptor D2 from rat striatum using radioligand [3H]-spiperone). In short, it runs like this: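 Rat striatal membranes were prepared in Tris-HCl pH 7.4 with 10 µM pargyline, 0.1% ascorbic acid, 120 mM NaCl, 5 mM KCl, 2 mM CaCl2 and 1 mM MgCl2. Filtration and scintillation counting followed. Ki was obtained from the curve-fitted IC50 via Cheng-Prusoff; values are mean pKi ± SE.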
Sequence of D(2) dopamine receptor (P61169 whole entry): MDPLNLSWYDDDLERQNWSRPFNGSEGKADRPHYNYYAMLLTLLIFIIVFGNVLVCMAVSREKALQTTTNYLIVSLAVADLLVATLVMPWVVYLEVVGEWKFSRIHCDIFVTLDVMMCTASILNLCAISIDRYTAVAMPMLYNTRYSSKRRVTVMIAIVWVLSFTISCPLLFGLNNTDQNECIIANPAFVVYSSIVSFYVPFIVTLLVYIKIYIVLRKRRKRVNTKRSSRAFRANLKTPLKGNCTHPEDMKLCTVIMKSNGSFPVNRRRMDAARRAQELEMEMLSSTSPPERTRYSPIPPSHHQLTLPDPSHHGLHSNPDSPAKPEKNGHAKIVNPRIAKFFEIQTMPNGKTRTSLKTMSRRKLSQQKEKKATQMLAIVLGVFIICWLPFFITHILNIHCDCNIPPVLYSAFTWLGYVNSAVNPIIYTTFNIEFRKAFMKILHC

Assay [2] addresses T1, Alpha-1B adrenergic receptor (Homo sapiens, UniProt P35368).
T1 sequence (P35368 whole entry): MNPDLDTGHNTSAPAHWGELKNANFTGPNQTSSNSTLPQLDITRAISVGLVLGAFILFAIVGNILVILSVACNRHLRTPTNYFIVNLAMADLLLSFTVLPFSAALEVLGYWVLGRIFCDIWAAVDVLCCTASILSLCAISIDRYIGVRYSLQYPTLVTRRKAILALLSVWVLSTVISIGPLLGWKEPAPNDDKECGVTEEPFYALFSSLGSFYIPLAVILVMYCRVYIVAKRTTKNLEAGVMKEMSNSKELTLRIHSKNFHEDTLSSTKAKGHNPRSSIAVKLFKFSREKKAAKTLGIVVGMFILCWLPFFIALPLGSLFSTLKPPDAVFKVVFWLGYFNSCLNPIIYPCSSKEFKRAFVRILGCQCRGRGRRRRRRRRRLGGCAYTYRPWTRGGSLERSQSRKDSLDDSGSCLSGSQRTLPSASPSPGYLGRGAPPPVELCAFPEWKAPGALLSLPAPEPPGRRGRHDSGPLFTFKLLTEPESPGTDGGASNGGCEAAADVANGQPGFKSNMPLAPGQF
The experiment in a line: Compound was tested for binding affinity against […] Alpha-1B adrenergic receptor using radioligand ([3H]-prazosin) binding assay. An outline of the steps:
(§1)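 Membranes (30 µg protein) came from CHO cells stably transfected with the human α1-adrenoceptor subtype gene. […] Nonspecific binding was defined with 10 µM phentolamine. Filtration on PEI-treated filters followed. Ki came from the fitted IC50 via Cheng-Prusoff.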

For assay [3], the target named is T2, 5-hydroxytryptamine receptor 1A (Rattus norvegicus, UniProt P19327).
T2 sequence (P19327 whole entry): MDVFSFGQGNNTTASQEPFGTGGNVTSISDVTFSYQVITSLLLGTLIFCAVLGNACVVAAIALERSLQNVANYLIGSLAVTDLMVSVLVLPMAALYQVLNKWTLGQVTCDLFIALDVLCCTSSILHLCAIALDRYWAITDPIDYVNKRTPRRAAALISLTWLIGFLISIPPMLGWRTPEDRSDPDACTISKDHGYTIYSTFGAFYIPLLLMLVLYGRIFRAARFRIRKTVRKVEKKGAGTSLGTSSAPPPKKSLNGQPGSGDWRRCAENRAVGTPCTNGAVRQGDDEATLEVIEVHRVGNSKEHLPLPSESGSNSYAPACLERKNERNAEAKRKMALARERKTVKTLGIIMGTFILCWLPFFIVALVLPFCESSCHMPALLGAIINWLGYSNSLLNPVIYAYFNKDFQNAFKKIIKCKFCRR
The experiment in a line: Binding affinity against native 5-HT1A-receptors from rat hippocampus using radioligand ([3H]8-hydroxy-2-(di-n-propylamino)-tetraline) binding assay. It counts as tissue-based.

In assay [4] the target is T3, Alpha-1D adrenergic receptor (Homo sapiens, UniProt P25100).
T3 sequence (P25100 whole entry): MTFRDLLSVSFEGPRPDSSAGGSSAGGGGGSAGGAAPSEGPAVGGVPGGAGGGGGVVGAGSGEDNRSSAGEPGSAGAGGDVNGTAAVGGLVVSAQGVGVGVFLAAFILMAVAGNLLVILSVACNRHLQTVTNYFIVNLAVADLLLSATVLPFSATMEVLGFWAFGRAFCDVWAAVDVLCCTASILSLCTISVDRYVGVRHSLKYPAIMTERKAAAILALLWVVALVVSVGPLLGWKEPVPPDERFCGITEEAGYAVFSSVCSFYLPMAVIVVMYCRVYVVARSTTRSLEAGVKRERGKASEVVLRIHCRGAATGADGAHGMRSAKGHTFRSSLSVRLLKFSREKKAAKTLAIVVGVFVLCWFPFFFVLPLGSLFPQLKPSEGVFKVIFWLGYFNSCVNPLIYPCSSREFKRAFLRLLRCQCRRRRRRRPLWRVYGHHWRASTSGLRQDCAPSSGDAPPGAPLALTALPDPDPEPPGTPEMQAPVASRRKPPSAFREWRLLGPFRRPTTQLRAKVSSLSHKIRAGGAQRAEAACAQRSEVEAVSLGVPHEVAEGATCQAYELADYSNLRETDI
The experiment in a line: Compound was tested for binding affinity against human hippocampus Alpha-1D adrenergic receptor using radioligand ([3H]prazosin) binding assay. In short, it runs like this:
as §1

The target of assay [5] is T4, Adrenergic receptor alpha-2 (Rattus norvegicus, UniProt P22086+P19328+P22909).
T4 sequence (P22086 whole entry): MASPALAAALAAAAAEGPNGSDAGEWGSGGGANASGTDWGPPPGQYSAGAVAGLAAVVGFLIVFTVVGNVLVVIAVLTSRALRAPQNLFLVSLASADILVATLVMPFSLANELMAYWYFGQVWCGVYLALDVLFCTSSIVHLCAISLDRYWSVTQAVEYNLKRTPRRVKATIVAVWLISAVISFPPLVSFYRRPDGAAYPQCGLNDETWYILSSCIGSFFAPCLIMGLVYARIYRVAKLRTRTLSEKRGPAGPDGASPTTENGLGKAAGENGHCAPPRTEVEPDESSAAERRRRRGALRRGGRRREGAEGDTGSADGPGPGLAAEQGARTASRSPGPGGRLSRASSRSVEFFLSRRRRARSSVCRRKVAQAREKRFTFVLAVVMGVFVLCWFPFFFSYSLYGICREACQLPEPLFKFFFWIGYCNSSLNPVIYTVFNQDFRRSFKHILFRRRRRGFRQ
T4 sequence (P19328 whole entry): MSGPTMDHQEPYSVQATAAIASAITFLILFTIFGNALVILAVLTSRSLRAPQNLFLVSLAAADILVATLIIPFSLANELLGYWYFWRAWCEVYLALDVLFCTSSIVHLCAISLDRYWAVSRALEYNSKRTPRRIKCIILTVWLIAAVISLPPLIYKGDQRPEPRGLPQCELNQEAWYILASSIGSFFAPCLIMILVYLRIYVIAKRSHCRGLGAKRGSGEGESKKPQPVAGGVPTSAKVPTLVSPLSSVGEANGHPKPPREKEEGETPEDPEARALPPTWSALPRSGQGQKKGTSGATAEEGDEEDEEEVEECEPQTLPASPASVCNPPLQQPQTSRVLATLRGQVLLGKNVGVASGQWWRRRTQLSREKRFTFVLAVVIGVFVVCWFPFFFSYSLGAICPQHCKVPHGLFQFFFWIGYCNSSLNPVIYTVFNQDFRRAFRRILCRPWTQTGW
T4 sequence (P22909 whole entry): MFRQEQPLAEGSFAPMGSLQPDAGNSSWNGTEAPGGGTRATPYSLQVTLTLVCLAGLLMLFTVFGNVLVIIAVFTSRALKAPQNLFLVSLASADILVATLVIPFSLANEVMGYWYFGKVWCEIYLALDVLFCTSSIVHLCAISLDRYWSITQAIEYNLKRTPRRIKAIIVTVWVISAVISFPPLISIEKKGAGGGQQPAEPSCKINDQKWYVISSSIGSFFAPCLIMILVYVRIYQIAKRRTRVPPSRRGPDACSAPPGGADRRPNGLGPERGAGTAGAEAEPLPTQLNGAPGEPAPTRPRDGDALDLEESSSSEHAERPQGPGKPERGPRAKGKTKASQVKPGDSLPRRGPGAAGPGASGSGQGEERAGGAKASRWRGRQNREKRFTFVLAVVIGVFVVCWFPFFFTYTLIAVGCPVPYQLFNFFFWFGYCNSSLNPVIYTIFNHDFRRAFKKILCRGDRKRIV
The experiment in a line: Binding affinity against native Alpha-2 adrenergic receptor from rat cerebral cortex using radioligand ([3H]rauwolscine) binding assay. It counts as tissue-based.

Assay [6] deals with T5, Alpha-1A adrenergic receptor (Homo sapiens, UniProt P35348).
T5 sequence (P35348 whole entry): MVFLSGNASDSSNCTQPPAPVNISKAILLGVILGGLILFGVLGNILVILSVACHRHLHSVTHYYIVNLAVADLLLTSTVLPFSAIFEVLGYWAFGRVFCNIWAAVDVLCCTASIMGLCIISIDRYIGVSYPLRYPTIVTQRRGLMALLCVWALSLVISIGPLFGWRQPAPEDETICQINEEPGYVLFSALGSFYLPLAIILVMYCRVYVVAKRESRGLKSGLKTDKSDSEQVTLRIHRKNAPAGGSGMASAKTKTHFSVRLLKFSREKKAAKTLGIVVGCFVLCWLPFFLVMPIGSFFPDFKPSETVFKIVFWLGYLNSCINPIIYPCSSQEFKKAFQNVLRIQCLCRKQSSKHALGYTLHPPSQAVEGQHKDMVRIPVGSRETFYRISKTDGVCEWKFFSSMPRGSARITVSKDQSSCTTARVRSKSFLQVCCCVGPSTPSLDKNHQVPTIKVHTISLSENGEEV
The experiment in a line: Compound was tested for binding affinity against human hippocampus Alpha-1A adrenergic receptor using radioligand ([3H]prazosin) binding assay. In short, it runs like this: as §1

Assay [7] deals with T6, Alpha-1A adrenergic receptor (Bos taurus, UniProt P18130).
T6 sequence (P18130 whole entry): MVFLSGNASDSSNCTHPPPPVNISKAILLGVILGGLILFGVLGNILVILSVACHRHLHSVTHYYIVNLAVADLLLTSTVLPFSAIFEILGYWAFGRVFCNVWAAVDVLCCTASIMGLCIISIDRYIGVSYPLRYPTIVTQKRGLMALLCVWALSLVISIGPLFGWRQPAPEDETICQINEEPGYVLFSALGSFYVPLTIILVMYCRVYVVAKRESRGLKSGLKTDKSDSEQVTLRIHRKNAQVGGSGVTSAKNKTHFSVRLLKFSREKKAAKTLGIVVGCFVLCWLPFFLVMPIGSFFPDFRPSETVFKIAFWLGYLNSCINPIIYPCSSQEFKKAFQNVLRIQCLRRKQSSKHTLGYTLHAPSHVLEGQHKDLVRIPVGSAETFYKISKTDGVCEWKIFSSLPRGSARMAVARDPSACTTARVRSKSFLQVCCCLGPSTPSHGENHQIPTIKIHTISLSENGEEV
The experiment in a line: Compound was tested for binding affinity against cloned Alpha-1A adrenergic receptor from bovine brain using radioligand ([3H]prazosin) binding assay.

As usually defined, the Ki is the equilibrium dissociation constant of an inhibitor or competing ligand from its target. Read a high Ki as a looser hold on the target. For `COc1cc2nc(N3CCN(C(=O)c4ccco4)[C@@H]4CCCC[C@@H]43)nc(N)c2cc1OC`, the Ki in assay [1] was 8320 nM; in assay [2] it was 0.135 nM; in assay [3], 12900 nM; in assay [4] it was 3.24 nM; in assay [6] it was 12.3 nM. In assay [5], the “Log Ki” value is reported as -6.13.
As for `COc1cc2nc(N3CCN(C(=O)c4ccco4)C4CCCCC43)nc(N)c2cc1OC` (racemic), the Ki in assay [1] was above 10000 nM; in assay [3], 6920 nM. Besides, in assay [5], the “Log Ki” value is given as -6.17.
For `COc1cc2nc(N3CCN(C(=O)c4ccco4)[C@H]4CCCC[C@H]43)nc(N)c2cc1OC` [CYCLAZOSIN] the same measures were above 10000 nM, 6170 nM and -5.86.
With `O=C(CCCN1CCC2(CC1)C(=O)NCN2c1ccccc1)c1ccc(F)cc1` [SPIPERONE], the values for the Ki in assay [7] and in assay [3] were 13.5 nM and 25.1 nM, respectively.
Consider `COc1cc2nc(N3CCN(C(=O)c4ccco4)CC3)nc(N)c2cc1OC` [PRAZOSIN], for which the Ki in assay [1] was above 10000 nM; in assay [3] it was 2340 nM.
